Assay results from ChEMBL document CHEMBL1131469, “Novel non-peptide fibrinogen receptor antagonists. 1. Synthesis and glycoprotein IIb-IIIa antagonistic activities of 1,3,4-trisubstituted 2-oxopiperazine derivatives incorporating side-chain functions of the RGDF peptide” (J Med Chem, 1998).
Peptide text beside a SMILES is read from it.

target: Integrin alpha-IIb/beta-3 (Homo sapiens, UniProt P05106+P08514); assay: Ability to inhibit binding of biotin-labeled human fibrinogen to immobilized fibrinogen receptor purified from human erythroleukemia (HEL) cells.
Sequence (P05106 27-788 limits assumed): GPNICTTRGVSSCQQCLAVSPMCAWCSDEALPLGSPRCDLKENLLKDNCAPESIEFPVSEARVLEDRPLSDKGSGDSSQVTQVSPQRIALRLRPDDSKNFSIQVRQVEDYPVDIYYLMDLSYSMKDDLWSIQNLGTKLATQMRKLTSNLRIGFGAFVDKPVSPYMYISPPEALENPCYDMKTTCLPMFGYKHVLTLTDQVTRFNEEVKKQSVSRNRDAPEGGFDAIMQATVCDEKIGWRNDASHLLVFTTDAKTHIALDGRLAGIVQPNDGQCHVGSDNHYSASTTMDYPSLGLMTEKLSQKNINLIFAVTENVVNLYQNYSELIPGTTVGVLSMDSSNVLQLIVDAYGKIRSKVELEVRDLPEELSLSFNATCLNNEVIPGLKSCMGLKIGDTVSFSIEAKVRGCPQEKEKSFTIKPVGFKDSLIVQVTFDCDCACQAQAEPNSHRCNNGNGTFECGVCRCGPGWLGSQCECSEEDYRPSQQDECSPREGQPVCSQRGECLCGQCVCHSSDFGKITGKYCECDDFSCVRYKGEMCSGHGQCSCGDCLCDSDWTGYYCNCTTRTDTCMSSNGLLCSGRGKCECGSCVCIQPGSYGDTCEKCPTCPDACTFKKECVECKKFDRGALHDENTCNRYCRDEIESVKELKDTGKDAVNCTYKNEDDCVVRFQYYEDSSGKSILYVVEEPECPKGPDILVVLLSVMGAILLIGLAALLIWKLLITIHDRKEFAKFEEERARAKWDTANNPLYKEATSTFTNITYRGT
Sequence (P08514 32-887 limits assumed): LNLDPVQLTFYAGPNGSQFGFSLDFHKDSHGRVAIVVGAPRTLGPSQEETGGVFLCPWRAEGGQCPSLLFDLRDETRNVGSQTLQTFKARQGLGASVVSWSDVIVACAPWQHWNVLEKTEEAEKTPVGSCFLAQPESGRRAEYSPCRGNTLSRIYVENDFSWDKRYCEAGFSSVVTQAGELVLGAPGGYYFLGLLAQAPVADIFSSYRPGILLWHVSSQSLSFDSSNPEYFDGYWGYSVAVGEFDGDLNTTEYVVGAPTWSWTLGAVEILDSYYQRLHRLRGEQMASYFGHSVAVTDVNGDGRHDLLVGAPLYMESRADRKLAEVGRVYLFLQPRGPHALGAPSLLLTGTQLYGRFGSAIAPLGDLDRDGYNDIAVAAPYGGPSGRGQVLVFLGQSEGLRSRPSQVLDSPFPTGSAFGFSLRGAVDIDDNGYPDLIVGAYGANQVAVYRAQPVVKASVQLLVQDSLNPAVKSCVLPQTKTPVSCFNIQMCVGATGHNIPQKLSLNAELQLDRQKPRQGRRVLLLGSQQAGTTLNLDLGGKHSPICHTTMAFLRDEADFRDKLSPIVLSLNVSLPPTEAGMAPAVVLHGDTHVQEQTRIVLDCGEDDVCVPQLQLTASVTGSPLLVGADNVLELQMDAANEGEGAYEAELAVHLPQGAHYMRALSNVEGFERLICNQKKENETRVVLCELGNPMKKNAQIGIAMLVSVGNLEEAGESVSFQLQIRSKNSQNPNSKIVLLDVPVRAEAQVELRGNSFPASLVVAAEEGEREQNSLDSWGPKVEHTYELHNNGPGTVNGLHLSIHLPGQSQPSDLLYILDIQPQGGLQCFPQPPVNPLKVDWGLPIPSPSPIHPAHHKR
Sequence (P08514 891-1039 limits assumed): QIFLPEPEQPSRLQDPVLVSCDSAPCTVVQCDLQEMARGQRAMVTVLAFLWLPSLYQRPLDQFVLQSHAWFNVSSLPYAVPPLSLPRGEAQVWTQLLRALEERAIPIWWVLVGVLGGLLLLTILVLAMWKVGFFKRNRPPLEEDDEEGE
Method in brief: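 Purified GP IIb-IIIa (1 μg/mL, pH 7.4 Tris/NaCl/CaCl2 buffer) coated overnight at 4 °C, blocked with 3.5% BSA 2 h at 30 °C. Wells then incubated with 1 nM biotinylated fibrinogen plus graded compound concentrations, 3 h at 30 °C. IC50 from dose–response curves.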

SMILES	IC50
COC(=O)C[C@@H]1C(=O)N(CC(=O)O)CCN1C(=O)CNC(=O)c1ccc(C(=N)N)cc1	16.4 nM
N=C(N)NCCC[C@H](N)C(=O)NCC(=O)N[C@@H](CC(=O)O)C(=O)N[C@@H](Cc1ccccc1)C(=O)O (H-RGDF-OH)	110 nM
N=C(N)c1ccc(C(=O)NCC(=O)N2CCN(CC(=O)O)C(=O)[C@@H]2Cc2ccccc2)cc1	1.95 nM
N=C(N)c1ccc(C(=O)NCC(=O)N2CCN(CCC(=O)O)C(=O)[C@@H]2CC(=O)O)cc1	63 nM
N=C(N)c1ccc(C(=O)NCC(=O)N2CCN(CC(=O)O)C(=O)[C@@H]2CCC(=O)O)cc1	0.21 nM
CN(C)C(N)=Nc1ccc(C(=O)NCC(=O)N2CCN(CC(=O)O)C(=O)[C@@H]2CC(=O)O)cc1	210 nM
N=C(N)NCC1CCC(C(=O)NCC(=O)N2CCN(CC(=O)O)C(=O)[C@@H]2CC(=O)O)CC1 (stereo not given in full)	20 nM
N=C(N)c1ccc(C(=O)NCC(=O)N2CCN(CC(N)=O)C(=O)[C@@H]2CC(=O)O)cc1	330 nM
COC(=O)CC[C@H]1C(=O)N(CC(=O)O)CCN1C(=O)CNC(=O)c1ccc(C(=N)N)cc1	0.29 nM
N=C(N)c1cccc(C(=O)NCC(=O)N2CCN(CC(=O)O)C(=O)[C@@H]2CC(=O)O)c1	130 nM
